The target in test [1] is T1, Toll-like receptor 4 (Mus musculus) (UniProt Q9QUK6).
T1 sequence (whole entry): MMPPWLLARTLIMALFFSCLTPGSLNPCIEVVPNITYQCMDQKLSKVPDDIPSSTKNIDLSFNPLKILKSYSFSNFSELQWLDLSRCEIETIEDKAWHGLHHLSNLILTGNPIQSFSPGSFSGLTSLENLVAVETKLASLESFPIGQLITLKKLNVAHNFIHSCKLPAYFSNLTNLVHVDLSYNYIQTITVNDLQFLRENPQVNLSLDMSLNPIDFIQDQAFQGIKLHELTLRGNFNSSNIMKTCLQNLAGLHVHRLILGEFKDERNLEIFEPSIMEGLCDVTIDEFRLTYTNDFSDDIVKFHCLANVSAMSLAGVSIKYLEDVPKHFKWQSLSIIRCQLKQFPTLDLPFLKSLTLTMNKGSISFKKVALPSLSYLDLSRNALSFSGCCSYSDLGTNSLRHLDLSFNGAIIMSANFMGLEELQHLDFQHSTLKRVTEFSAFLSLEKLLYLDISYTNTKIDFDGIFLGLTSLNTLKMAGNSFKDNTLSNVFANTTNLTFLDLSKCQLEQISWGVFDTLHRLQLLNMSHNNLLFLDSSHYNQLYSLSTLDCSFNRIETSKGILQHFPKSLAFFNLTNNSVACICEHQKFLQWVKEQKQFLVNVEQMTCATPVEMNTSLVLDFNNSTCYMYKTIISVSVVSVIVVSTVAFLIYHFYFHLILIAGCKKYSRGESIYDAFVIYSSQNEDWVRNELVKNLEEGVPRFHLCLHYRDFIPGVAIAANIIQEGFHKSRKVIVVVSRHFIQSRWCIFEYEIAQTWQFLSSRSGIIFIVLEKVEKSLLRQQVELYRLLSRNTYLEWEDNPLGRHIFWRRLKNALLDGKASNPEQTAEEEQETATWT
Put plainly: Activation of TLR4 in C57BL/6 mouse BMDC cells assessed as AUC of IP10 release at 5 uM after 18 hrs by ELISA relative to N-cyclohexyl-2-(4-oxo-3-phenyl-4,5-dihydro-3H-pyrimido[5,4-b]indol-2-ylthio)acetamide. The test is classed as cell-based.

In test [2] the target is T2, Toll-like receptor 9 (Homo sapiens) (UniProt Q9NR96).
T2 sequence (whole entry): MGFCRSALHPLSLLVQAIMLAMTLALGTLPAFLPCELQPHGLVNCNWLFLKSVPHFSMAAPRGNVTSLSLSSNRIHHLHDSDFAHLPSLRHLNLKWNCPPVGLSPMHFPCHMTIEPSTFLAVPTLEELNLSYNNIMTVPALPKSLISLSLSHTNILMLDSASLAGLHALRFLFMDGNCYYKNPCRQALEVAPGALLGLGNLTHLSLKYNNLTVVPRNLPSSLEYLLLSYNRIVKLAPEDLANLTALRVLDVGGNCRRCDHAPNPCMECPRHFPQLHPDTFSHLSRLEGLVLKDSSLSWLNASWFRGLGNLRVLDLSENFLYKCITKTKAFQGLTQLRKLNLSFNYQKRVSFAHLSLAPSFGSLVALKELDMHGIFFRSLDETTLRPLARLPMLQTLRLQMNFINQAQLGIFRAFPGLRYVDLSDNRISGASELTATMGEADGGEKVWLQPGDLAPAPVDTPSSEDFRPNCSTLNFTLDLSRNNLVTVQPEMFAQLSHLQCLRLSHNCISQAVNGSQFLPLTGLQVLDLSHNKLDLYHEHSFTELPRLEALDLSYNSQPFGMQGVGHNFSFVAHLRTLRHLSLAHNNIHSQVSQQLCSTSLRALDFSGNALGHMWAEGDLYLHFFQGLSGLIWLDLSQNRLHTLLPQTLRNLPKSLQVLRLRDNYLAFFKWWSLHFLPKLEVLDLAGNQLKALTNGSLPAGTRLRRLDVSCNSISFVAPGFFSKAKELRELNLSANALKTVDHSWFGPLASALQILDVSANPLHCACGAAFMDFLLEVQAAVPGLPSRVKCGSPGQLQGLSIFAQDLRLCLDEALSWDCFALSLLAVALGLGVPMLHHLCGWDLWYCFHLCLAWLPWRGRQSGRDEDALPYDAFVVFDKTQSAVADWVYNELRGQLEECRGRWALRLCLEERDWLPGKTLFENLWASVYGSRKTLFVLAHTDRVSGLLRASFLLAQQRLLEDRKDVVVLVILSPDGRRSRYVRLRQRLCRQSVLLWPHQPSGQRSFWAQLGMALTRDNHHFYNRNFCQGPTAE
The experiment in a line: Activation of human TLR9 transfected in HEK293 cells at 10 uM after 20 to 24 hrs by SEAP assay. The test is classed as cell-based.

Test [3] deals with T1, Toll-like receptor 4 (Mus musculus). Put plainly: Activation of TLR4-mediated type 1 IFN release in C57BL/6 mouse BMDC cells assessed as IP10 level after overnight incubation by ELISA. The test is classed as cell-based. Put shortly: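 Wild-type BMDC incubated overnight with graded concentrations, 0.5% DMSO vehicle; IP-10 in supernatants by ELISA as surrogate of type I IFN. Mean ± SEM of triplicates; two independent experiments.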
(In general: In an ELISA, binding on a coated surface is turned into a signal by an enzyme label.)

Test [4] concerns the target Toll-like receptor 4 (Homo sapiens) (UniProt O00206). The experiment in a line: Activation of human TLR4 transfected in HEK293 cells after 18 hrs by SEAP assay relative to N-cyclohexyl-2-(4-oxo-3-phenyl-4,5-dihydro-3H-pyrimido[5,4-b]indol-2-ylthio)acetamide. The test is classed as cell-based. Set-up: concentration or dose not given beside the values. In short, it runs like this: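 Human TLR4 HEK-Blue cells (2.5 × 10^4/well) given compound at 10 μM for 18 h, 0.5% DMSO vehicle; SEAP in supernatant read at 630 nm, normalized to reference hit set at 100. LPS 10 ng/mL positive control.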

The test system of test [5] is BMDC. The experiment in a line: Induction of IL6 secretion in C57BL/6 mouse TLR4 deficient BMDC cells at 10 uM after 18 hrs by ELISA. The test is classed as functional, cell-based. In short, it runs like this:
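BMDC from Tlr4–/– mice (backcrossed 10 generations onto C57BL/6) and wild-type mice incubated with 10 μM compound for 18 h; IL-6 in culture supernatants by ELISA.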

The target of test [6] is T1, Toll-like receptor 4 (Mus musculus). The experiment in a line: Activation of mouse TLR4 transfected in HEK293 cells assessed as NFkappaB activation after 20 to 24 hrs by SEAP assay. The test is classed as cell-based. Put shortly: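 Human or mouse TLR4 HEK-Blue cells (2.5 × 10^4/well) incubated with graded concentrations for 20–24 h; NFκB-driven SEAP in culture supernatant measured colorimetrically.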

1 molecule from ChEMBL document CHEMBL2384907, “Identification of substituted pyrimido[5,4-b]indoles as selective Toll-like receptor 4 ligands” (J Med Chem, 2013) can be followed below.

Molecules are shown by their SMILES. Activity calls are given as the source filed them. No cut-off for these calls is given here.

Sequence of Toll-like receptor 4 (Homo sapiens) (O00206 whole entry): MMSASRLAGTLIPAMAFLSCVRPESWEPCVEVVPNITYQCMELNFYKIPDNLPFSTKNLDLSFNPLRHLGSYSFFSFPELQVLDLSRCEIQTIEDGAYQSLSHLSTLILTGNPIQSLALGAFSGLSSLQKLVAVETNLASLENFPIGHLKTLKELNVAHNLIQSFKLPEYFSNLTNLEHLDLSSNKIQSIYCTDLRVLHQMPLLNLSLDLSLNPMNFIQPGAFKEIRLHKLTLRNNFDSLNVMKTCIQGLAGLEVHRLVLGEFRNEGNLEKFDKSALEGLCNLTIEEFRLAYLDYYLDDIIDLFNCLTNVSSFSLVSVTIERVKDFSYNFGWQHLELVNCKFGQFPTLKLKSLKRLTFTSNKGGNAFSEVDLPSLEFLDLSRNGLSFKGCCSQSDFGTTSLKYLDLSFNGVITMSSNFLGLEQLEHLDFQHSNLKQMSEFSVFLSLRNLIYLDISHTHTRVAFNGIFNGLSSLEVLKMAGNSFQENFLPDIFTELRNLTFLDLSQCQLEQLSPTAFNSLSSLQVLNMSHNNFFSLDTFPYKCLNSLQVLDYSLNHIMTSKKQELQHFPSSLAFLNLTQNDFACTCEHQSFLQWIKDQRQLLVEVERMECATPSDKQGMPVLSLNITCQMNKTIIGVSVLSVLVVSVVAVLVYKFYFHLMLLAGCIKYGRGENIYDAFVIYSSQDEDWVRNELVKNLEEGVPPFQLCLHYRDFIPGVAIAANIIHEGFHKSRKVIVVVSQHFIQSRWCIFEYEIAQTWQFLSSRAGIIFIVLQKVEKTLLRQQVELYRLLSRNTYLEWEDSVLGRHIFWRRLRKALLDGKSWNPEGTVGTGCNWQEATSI

For `O=C(CSc1nc2c([nH]c3ccccc32)c(=O)n1-c1ccccc1)NC1CCCCC1`, the Activity in test [1] is 100%; in test [3], “Dose-dependent effect”; in test [4], 100%; in test [6] it was “Dose-dependent effect”. Also, the result in test [2] and in test [5] was inactive.
